From PMC6976987 (Molecular Genetics and Metabolism Reports, 2020)
Marks after values point to notes of the source that are not given here.

Experiments:
Assay type in all cases: in vivo, human
Safety assessments [1] = test: Safety assessments
Safety assessments [2] = test: Safety assessments; remark: listed apart in the source
How it was run: (§1)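 Open-label study in healthy adults. Safety was monitored after a single dose (Day 1), during multiple doses alone (Days 2–8), and during co-dosing (Days 9–15 with the CYP3A/P-gp inhibitor; Days 9–18 with the CYP2D6 inhibitor). Measures: treatment-emergent AEs, clinical labs, vital signs, physical exams, 12-lead ECG, 12 h continuous telemetry. An AE counted as treatment-related if possibly, probably or definitely related to study drug.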

Safety assessments [3] = test: Safety assessments; remark: listed apart in the source
How it was run: as §1

[4] = rifampin study (N = 25), whole study
[5] = rifampin study (N = 25), road traffic accident, unrelated to eliglustat or rifampin
[6] = concomitant dosing of eliglustat with ketoconazole, Days 9 to 15, N = 33
[7] = following a single dose of eliglustat, Day 1, N = 36
[8] = ketoconazole study (N = 36), whole study
[9] = multiple-dose eliglustat period, Days 2 to 8, N = 34
[10] = concomitant dosing of eliglustat with paroxetine
[11] = concomitant dosing of eliglustat with paroxetine, Days 9 to 18, N = 35
[12] = multiple-dose eliglustat alone, Days 2 to 8, N = 36
[13] = paroxetine study (N = 36), whole study

CCCCCCCC(=O)N[C@H](CN1CCCC1)[C@H](O)c1ccc2c(c1)OCCO2 [eliglustat]
tolerability (Safety assessments [1]; administered alone and with rifampin): well tolerated
subjects with moderate dizziness (Safety assessments [1]; after completing multiple doses of eliglustat alone): 4.0%
subjects reporting an AE related to eliglustat (Safety assessments [1]; concomitant dosing with IV rifampin, Day 12, N = 25): 4.0%
subjects reporting AEs related to eliglustat (Safety assessments [1]; concomitant dosing with oral rifampin, Days 13 to 17, N = 24): 8.3%
subjects with moderate nausea, vomiting, and retching (Safety assessments [1]; during the multiple doses of eliglustat alone): 4.0%
subjects reporting treatment-related AEs (Safety assessments [1]; following treatment with eliglustat alone, N = 25): 20.0%
Any adverse event (AE), number of events (Safety assessments [1]; [4]): 65 N
Any adverse event (AE), number of subjects (Safety assessments [1]; [4]): 17 (68.0%) N (%)
Any treatment-related AE, number of events (Safety assessments [1]; [4]): 39 N
Any treatment-related AE, number of subjects (Safety assessments [1]; [4]): 11 (44.0%) N (%)
Discontinuations due to AE, number of events (Safety assessments [1]; [5]): 1 ^a N
Discontinuations due to AE, number of subjects (Safety assessments [1]; [5]): 1 (4%) N (%)
Serious AEs, number of events (Safety assessments [1]; [5]): 1 ^a N
Serious AEs, number of subjects (Safety assessments [1]; [5]): 1 (4%) N (%)
Severe AEs, number of events (Safety assessments [1]; [5]): 1 ^a N
Severe AEs, number of subjects (Safety assessments [1]; [5]): 1 (4%) N (%)
subjects reporting moderate AEs that were treatment-related (Safety assessments [1]; rifampin study overall): 12.0%
tolerability (Safety assessments [2]; administered alone and with ketoconazole): well tolerated
subjects with dysmenorrhea of moderate intensity (Safety assessments [2]; concomitant dosing of eliglustat with ketoconazole): 3.0%
number of AEs (Safety assessments [2]; [6]): 33 AEs
subjects with AEs (Safety assessments [2]; [6]): 48.5%
subjects reporting AEs related to eliglustat (Safety assessments [2]; concomitant dosing with ketoconazole, N = 33): 36.4%
subjects reporting AEs possibly related to both eliglustat and ketoconazole (Safety assessments [2]; concomitant dosing, N = 33): 33.3%
subjects reporting treatment-related AEs (Safety assessments [2]; [7]): 5.6%
QTcF interval prolongation (Safety assessments [2]; ketoconazole study): no clinically significant prolongations of QTcF interval
Any adverse event (AE), number of events (Safety assessments [2]; [8]): 58 N
Any adverse event (AE), number of subjects (Safety assessments [2]; [8]): 20 (55.6%) N (%)
Any treatment-related AE, number of events (Safety assessments [2]; [8]): 45 N
Any treatment-related AE, number of subjects (Safety assessments [2]; [8]): 15 (41.7%) N (%)
Discontinuations due to AE, number of events (Safety assessments [2]; [8]): 0 N
Discontinuations due to AE, number of subjects (Safety assessments [2]; [8]): 0 (0.0%) N (%)
Serious AEs, number of events (Safety assessments [2]; [8]): 0 N
Serious AEs, number of subjects (Safety assessments [2]; [8]): 0 (0.0%) N (%)
Severe AEs, number of events (Safety assessments [2]; [8]): 0 N
Severe AEs, number of subjects (Safety assessments [2]; [8]): 0 (0.0%) N (%)
subjects with dysmenorrhea of moderate intensity (Safety assessments [2]; multiple-dose eliglustat): 2.9%
number of AEs (Safety assessments [2]; [9]): 21 AEs
subjects with AEs (Safety assessments [2]; [9]): 32.4%
subjects reporting treatment-related AEs (Safety assessments [2]; multiple-dose eliglustat, N = 34): 23.5%
subjects with headache of moderate intensity (Safety assessments [2]; multiple-dose eliglustat, possibly related to eliglustat, unlikely related to ketoconazole): 2.9%
tolerability (Safety assessments [3]; administered alone and with paroxetine): well tolerated
subjects with application site dermatitis (Safety assessments [3]; [10]): 31.4%
subjects with moderate treatment-related headache (Safety assessments [3]; [10]): 11.4%
number of AEs (Safety assessments [3]; [11]): 194 events
subjects with AEs (Safety assessments [3]; [11]): 91.4%
subjects reporting AEs related to eliglustat (Safety assessments [3]; concomitant dosing with paroxetine, N = 35): 65.7%
subjects reporting AEs possibly related to both eliglustat and paroxetine (Safety assessments [3]; concomitant dosing, N = 35): 65.7%
subjects reporting treatment-related AEs (Safety assessments [3]; [7]): 5.6%
subjects with moderate gastritis (Safety assessments [3]; following multiple-dose eliglustat): 5.6%
subjects who discontinued treatment due to AEs (Safety assessments [3]; gastritis (eliglustat alone), dizziness and nausea, nausea and panic attack (concomitant dosing)): 8.3%
subjects with moderate treatment-related headache (Safety assessments [3]; multiple-dose eliglustat): 2.8%
number of AEs (Safety assessments [3]; [12]): 31 events
subjects with AEs (Safety assessments [3]; [12]): 41.7%
subjects reporting treatment-related AEs (Safety assessments [3]; multiple-dose eliglustat, Days 2 to 8, N = 36): 27.8%
Any adverse event (AE), number of events (Safety assessments [3]; [13]): 233 N
Any adverse event (AE), number of subjects (Safety assessments [3]; [13]): 33 (91.7%) N (%)
Any treatment-related AE, number of events (Safety assessments [3]; [13]): 155 N
Any treatment-related AE, number of subjects (Safety assessments [3]; [13]): 26 (72.2%) N (%)
Discontinuations due to AE, number of events (Safety assessments [3]; [13]): 5 N
Discontinuations due to AE, number of subjects (Safety assessments [3]; [13]): 3 (8.3%) N (%)
Serious AEs, number of events (Safety assessments [3]; [13]): 0 N
Serious AEs, number of subjects (Safety assessments [3]; [13]): 0 (0.0%) N (%)
Severe AEs, number of events (Safety assessments [3]; [13]): 0 N
Severe AEs, number of subjects (Safety assessments [3]; [13]): 0 (0.0%) N (%)
